The source made the active and inactive calls. No cut-off for these calls is given here.
Assays:
[1] = target: T1, Aurora kinase A (Homo sapiens) (UniProt O14965); experiment: Inhibition of aurora A kinase at 10 uM
T1 sequence (whole entry): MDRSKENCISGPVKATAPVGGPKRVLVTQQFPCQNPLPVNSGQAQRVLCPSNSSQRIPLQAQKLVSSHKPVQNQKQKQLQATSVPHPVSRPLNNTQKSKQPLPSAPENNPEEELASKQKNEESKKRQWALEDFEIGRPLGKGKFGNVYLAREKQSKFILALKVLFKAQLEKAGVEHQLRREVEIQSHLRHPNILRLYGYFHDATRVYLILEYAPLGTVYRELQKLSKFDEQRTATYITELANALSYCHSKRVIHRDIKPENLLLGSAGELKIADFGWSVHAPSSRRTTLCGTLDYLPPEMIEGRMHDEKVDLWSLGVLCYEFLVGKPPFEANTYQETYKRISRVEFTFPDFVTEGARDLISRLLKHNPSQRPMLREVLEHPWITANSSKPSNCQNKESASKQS
Method in brief: (§1)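 Aurora-A kinase activity measured by Flashplate or Filterplate assay at 20 µM ATP. Samples run in triplicate and mean reported; some IC50 values are the mean of independent determinations.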

Aurora kinase A = target: T2, Aurora kinase A (Homo sapiens, UniProt O14965); experiment: Inhibition of aurora A kinase; method in brief: as §1
T2 sequence (O14965 whole entry): T1 sequence (whole entry)

[2] = target: T1, Aurora kinase A (Homo sapiens); experiment: Inhibition of aurora A kinase at 100 uM; method in brief: as §1
Cytochrome P450 1A2 = target: T3, Cytochrome P450 1A2 (Homo sapiens, UniProt P05177); experiment: Inhibition of human CYP1A2 after 10 mins; assay type: ADME
T3 sequence (P05177 whole entry): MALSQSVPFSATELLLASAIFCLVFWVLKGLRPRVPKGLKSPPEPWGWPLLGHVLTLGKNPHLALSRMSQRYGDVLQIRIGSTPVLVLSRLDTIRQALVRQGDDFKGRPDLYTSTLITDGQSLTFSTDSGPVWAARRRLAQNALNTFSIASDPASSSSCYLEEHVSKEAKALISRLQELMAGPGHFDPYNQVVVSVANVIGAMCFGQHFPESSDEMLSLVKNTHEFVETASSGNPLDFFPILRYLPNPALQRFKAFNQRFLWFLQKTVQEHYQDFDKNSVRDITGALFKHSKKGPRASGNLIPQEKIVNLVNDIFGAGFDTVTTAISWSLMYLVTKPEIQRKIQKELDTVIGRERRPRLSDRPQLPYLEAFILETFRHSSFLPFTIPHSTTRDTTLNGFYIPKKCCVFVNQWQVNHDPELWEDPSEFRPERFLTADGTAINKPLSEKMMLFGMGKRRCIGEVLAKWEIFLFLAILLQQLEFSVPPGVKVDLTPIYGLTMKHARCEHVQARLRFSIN
Method in brief: (§2)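 Inhibition of CYP isozymes assayed in pooled human liver microsomes from 50 individuals. Microsomal protein 0.5 mg/ml, 10 min incubation. Mephenytoin served as the CYP2C19 substrate. Metabolites were detected by LC–MS–MS with positive electrospray ionisation.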

Cytochrome P450 2C9 = Cytochrome P450 2C9 (Homo sapiens, UniProt P11712); experiment: Inhibition of human CYP2C9 after 10 mins; assay type: ADME; method in brief: as §2
Cytochrome P450 2A6 = target: T4, Cytochrome P450 2A6 (Homo sapiens, UniProt P11509); experiment: Inhibition of human CYP2A6 after 10 mins; assay type: ADME; method in brief: as §2
T4 sequence (P11509 whole entry): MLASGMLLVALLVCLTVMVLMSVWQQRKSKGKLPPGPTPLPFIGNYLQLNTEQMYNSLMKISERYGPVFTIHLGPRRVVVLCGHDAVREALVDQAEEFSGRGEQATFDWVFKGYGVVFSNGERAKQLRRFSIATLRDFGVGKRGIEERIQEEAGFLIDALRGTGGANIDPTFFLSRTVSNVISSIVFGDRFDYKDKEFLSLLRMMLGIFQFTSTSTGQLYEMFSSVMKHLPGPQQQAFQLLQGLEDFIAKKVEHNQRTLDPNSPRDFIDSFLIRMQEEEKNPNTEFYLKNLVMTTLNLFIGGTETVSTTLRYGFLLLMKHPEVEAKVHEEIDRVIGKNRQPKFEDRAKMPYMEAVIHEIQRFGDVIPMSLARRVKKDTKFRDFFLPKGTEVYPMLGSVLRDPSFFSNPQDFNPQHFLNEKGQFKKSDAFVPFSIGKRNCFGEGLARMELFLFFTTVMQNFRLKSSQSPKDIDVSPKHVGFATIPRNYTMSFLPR

Aurora kinase C = target: T5, Aurora kinase C (Homo sapiens, UniProt Q9UQB9); experiment: Inhibition of recombinant aurora C kinase
T5 sequence (Q9UQB9 whole entry): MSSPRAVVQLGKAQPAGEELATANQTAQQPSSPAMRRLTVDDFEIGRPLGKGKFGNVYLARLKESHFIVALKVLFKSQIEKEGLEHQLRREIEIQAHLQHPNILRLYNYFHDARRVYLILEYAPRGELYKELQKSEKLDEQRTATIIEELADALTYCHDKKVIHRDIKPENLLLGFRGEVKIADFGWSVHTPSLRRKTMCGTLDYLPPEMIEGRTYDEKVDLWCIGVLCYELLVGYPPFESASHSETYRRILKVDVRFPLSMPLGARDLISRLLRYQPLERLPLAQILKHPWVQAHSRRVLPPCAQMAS
Method in brief: (§3)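 Purified recombinant Aurora kinase; IC50 determined by either a Flashplate or a Filterplate assay, with ATP in the assay at 20.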

[3] = Metabolic stability in mouse liver microsomes after 30 mins; assay type: ADME, Microsome; conditions: read-out: Stability
Method in brief: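 Compound incubated 30 min with mouse liver microsomes. Percent of parent compound remaining was reported.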

Cytochrome P450 2C19 = Cytochrome P450 2C19 (Homo sapiens, UniProt P33261); experiment: Inhibition of human CYP2C19 after 10 mins; assay type: ADME; method in brief: as §2
Cytochrome P450 2D6 = Cytochrome P450 2D6 (Homo sapiens, UniProt P10635); experiment: Inhibition of human CYP2D6 after 10 mins; assay type: ADME; method in brief: as §2
Aurora kinase B = Aurora kinase B (Homo sapiens, UniProt Q96GD4); experiment: Inhibition of recombinant aurora B kinase; method in brief: as §3
HeLa = experiment: Antiproliferative activity against HeLa cells; assay type: functional; conditions: Homo sapiens
HCT-116 = experiment: Antiproliferative activity against HCT116 cells; assay type: functional; conditions: Homo sapiens

Chain of Cytochrome P450 2C19 (P33261 whole entry): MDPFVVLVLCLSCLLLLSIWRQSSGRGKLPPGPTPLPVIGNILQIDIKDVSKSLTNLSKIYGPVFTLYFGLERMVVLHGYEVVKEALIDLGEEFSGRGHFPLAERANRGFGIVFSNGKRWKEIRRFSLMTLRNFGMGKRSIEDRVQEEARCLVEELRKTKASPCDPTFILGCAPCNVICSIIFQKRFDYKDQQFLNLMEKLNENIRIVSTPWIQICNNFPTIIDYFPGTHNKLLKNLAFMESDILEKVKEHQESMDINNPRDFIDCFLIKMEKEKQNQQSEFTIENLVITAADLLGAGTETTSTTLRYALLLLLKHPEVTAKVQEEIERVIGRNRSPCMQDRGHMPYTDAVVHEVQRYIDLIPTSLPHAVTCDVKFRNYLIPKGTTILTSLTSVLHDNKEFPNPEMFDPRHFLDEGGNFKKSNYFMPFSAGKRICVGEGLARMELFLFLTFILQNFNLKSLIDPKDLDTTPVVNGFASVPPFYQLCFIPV
Chain of Cytochrome P450 2D6 (P10635 whole entry): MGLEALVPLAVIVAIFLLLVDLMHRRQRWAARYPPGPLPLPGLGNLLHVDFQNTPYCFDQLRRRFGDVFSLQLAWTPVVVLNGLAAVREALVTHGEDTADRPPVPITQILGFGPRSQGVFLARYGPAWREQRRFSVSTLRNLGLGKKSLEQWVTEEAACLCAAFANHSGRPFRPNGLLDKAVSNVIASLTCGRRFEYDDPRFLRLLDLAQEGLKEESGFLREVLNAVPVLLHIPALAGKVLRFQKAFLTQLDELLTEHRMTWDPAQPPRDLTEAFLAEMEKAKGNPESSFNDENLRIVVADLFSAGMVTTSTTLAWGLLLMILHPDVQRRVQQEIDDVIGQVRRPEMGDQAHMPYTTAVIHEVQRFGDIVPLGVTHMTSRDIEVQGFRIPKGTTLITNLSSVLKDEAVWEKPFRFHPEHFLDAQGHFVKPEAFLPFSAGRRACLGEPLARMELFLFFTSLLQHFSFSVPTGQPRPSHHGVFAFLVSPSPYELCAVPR
Chain of Cytochrome P450 2C9 (P11712 whole entry): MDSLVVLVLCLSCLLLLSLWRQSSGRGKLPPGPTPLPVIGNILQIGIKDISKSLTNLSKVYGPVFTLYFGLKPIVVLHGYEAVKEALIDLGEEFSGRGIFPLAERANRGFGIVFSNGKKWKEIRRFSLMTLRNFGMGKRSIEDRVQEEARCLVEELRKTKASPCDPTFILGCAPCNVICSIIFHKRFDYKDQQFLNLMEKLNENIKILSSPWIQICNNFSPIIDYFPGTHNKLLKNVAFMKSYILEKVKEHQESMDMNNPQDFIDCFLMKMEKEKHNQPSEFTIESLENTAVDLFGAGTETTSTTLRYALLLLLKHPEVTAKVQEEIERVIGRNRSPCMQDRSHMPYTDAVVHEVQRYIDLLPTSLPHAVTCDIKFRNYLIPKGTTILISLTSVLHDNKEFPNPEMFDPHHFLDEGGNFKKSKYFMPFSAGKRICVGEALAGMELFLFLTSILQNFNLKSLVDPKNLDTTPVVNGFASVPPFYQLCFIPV
Chain of Aurora kinase B (Q96GD4 whole entry): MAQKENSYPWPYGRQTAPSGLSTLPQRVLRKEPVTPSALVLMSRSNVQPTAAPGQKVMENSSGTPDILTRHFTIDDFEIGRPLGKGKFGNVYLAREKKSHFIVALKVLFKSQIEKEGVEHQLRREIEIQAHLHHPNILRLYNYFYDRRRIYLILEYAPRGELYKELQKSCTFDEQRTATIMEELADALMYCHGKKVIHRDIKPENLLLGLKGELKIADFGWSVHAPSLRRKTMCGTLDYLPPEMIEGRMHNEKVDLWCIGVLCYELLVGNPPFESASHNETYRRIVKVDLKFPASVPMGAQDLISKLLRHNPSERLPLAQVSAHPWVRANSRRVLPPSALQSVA

IC50 (Aurora kinase A) [µM]	SMILES	other results
–	CN(C)c1ccc(-c2nc3cc(-c4cccs4)cnc3[nH]2)cc1	inhibition [1]: 34%
35	COc1cc2ncnc(N3CCN(CCOc4ccccc4)CC3)c2cc1OC	–
–	CN(C)c1ccc(-c2nc3cc(-c4cccnc4)cnc3[nH]2)cc1	inhibition [1]: 28%
16.5	COc1cc2ncnc(N3CCN(CC(=O)N(C)c4ccccc4)CC3)c2cc1OC	–
16	COc1cccc(-c2nc3ncccc3[nH]2)c1	–
–	CCn1c(-c2ccc(N(C)C)cc2)nc2cccnc21	inhibition [2]: 26%
7	Cc1ccnc2nc(-c3ccc(N(C)C)cc3)[nH]c12	–
–	COc1cc2ncnc(N3CCN(c4cnccn4)CC3)c2cc1OC	Activity [2]: inactive
–	CN(C)c1ccc(-c2nc3cc(-c4ccc5c(c4)OCO5)cnc3[nH]2)cc1	inhibition [2]: 33%
5.9	COc1cc2ncnc(N3CCN(CC(=O)Nc4nccs4)CC3)c2cc1OC	–
–	COc1cc2ncnc(N3CCN(CC(=O)OC(C)(C)C)CC3)c2cc1OC	Activity [2]: inactive
–	CN(C)c1ccc(-c2nc3c(N4CCN(CC(=O)Nc5nccs5)CC4)c(Cl)cnc3[nH]2)cc1	IC50 (Cytochrome P450 1A2): > 10 µM; IC50 (Cytochrome P450 2C9): 10 µM; IC50 (Cytochrome P450 2A6): > 10 µM; IC50 (Aurora kinase C): 0.227 µM; remaining at 0.5 h [3]: 75%; IC50 (Cytochrome P450 2C19): > 10 µM; IC50 (Cytochrome P450 2D6): > 10 µM; IC50 (Aurora kinase B): 0.198 µM; GI50 (HeLa): 0.2 µM; GI50 (HCT-116): 0.35 µM
0.74	CN(C)c1ccc(-c2nc3cc(C(F)(F)F)cnc3[nH]2)cc1	–
2.4	CN(C)c1ccc(-c2nc3c(Cl)ccnc3[nH]2)cc1	–
–	COc1cc2ncnc(N3CCN(c4ncccn4)CC3)c2cc1OC	Activity [2]: inactive
0.49	CN(C)c1ccc(-c2nc3ncc(Br)cc3[nH]2)cc1	–
6.9	Cc1cnc2[nH]c(-c3ccc(N(C)C)cc3)nc2c1	–
–	CN(C)c1ccc(-c2nc3cc(-c4cccc(O)c4)cnc3[nH]2)cc1	inhibition [1]: 31%
98	COc1cc2ncnc(N3CCN(CC(=O)N4CCCC4)CC3)c2cc1OC	–
40	COc1cc2ncnc(N3CCN(Cc4ccc(F)cc4)CC3)c2cc1OC	–

IC50 (Aurora kinase A) [µM]	SMILES	other results
29	COc1ccccc1-c1nc2ccc[nH]c-2n1	–
10	CN(C)c1cccc(-c2nc3cccnc3[nH]2)c1	–
25	COc1cc2ncnc(N3CCN(C(C)c4ccccc4)CC3)c2cc1OC (stereo not given)	–
–	N#Cc1ccc(-c2nc3cccnc3[nH]2)cc1	inhibition [1]: 38%
6.6	COc1ccc(-c2nc3ncccc3[nH]2)cc1	–
9.6	COc1cc2ncnc(N3CCN(Cc4cccc5ccccc45)CC3)c2cc1OC	–
9	CC(=O)c1cccc(-c2cnc3[nH]c(-c4ccc(N(C)C)cc4)nc3c2)c1	–
12.5	CN(C)c1ccc(-c2nc3cc[nH]cc-3n2)cc1	inhibition [1]: 35%
20	COc1ccc(-c2cnc3nc(-c4ccc(N(C)C)cc4)[nH]c3c2)cc1	–
0.87	CN(C)c1ccc(-c2nc3c(N4CCN(CC(=O)Nc5nccs5)CC4)ccnc3[nH]2)cc1	–
18	CN(C)c1ccc(-c2nc3ncc(-c4cccc(O)c4)cc3[nH]2)cc1	–
–	COc1cc2ncnc(N3CCN(CCn4ccnc4)CC3)c2cc1OC	Activity [2]: inactive
4.6	c1cnc2nc(-c3ccc(N4CCCC4)cc3)[nH]c2c1	–
4.4	c1cnc2nc(-c3ccc(C4CCCCN4)cc3)[nH]c2c1 (stereo not given)	–
0.57	CN(C)c1ccc(-c2nc3cc(Cl)cnc3[nH]2)cc1	–
–	CN(C)c1ccc(-c2nc3ccccc3[nH]2)cc1	inhibition [2]: 8%
4.3	CN(C)c1ccc(-c2nc3cccnc3[nH]2)cc1	–
76	COc1cc2ncnc(N3CCN(CCc4ccccc4)CC3)c2cc1OC	–
–	CN(C)c1ccccc1-c1nc2cccnc2[nH]1	inhibition [1]: 20%
0.25	CN(C)c1ccc(-c2nc3ncc(Cl)c(Cl)c3[nH]2)cc1	–

Reference: ChEMBL document CHEMBL1137627, “Hit generation and exploration: imidazo[4,5-b]pyridine derivatives as inhibitors of Aurora kinases” (Bioorg Med Chem Lett, 2007)
